Hits are enriched below; roughly 3.9% of the tested compounds scored in any of these assays.
TAAR1 ag: agonists of human TAAR1 | activation, % at 3 µM | AID 624467 | 360,000 tested, 0.99% active | CHO RD-HGA16 TAAR1, Fluo-8 calcium fluorescence; vehicle wells 0%, saturating PEA agonist 100% | Q96RJ0;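 active = activation above the mean activation of all test compounds in the run plus 3 SD, cut at about 38% in these data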
Target sequence (Q96RJ0 whole entry, looked up): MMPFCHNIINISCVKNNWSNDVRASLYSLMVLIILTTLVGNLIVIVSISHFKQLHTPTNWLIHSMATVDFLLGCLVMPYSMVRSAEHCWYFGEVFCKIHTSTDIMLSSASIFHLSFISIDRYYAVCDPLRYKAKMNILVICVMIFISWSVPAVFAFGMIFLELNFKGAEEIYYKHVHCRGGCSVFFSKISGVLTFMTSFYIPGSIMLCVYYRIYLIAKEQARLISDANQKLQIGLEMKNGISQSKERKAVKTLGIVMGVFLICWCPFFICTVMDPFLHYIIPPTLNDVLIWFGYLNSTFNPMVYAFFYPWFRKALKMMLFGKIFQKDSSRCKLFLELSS
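Test system: RD-HGA16 (CHO) cells co-expressing Gα16 and hTAAR1; dosing: one-point dosing at 3 µM (nominal); timing: 17-24 h seeding, 75 min 37 °C dye, 30 min RT; signal: kinetic Fluo-8 calcium fluorescence; read-out basis: % activation relative to PEA EC100 response; controls: DMSO and PEA EC100; replicates: n 1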
M1 ag: agonists of human M1 muscarinic receptor; P11229; CHO-K1 hM1, Fluo-8 calcium fluorescence, agonist mode; 0% DMSO, 100% acetylcholine EC100; 360,000 tested, 0.33% active; activation, % at 3 µM;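 active = activation above the run's mean compound activation plus 3 SD, cut at about 16% in these data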;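 also: peak over basal fluorescence ratio within a 140 s kinetic read after compound addition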
m5-HT2A agonist: agonists of mouse serotonin 5-HT2A receptor (HTR2A); P35363; CHO-K1 mHTR2A beta-arrestin complementation, luminescence; percent of 30 µM serotonin response; activation, % at 7.6 µM; 360,000 tested, 0.66% active; AID 624169;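 active = activation above a run cutoff, the mean activation of all tested compounds plus 3 SD, cut at about 14% in these data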;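 also: 0% = plate median of compound wells and 100% = 30 µM serotonin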
TAAR1 antag: antagonists of human TAAR1; CHO RD-HGA16 TAAR1, Fluo-8 calcium fluorescence, antagonist; 360,000 tested, 1.5% active; inhibition, % at 3 µM;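 active = inhibition above a per-plate cutoff, the mean inhibition of test compounds on that plate plus 3 SD, cut at about 49% in these data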;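 also: 0% = DMSO plus EC80 beta-PEA response and 100% = DMSO alone without agonist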
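Assay system: RD-HGA16 CHO cells with stable hTAAR1 and Gα16 / Reagent: EC80 β-phenethylamine stimulus / Doses: 3 µM, single point / Timing: dye loading 75 min at 37 °C, then 30 min room temperature / Measured by: Fluo-8 intracellular calcium dye fluorescence, real-time kinetic reads / Controls: vehicle wells and EC80 agonist wells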
M1 PAM: human CHRM1 positive allosteric modulation; 360,000 tested, 0.088% active; CHO-K1 hM1, Fluo-8 calcium fluorescence, ACh EC20; 0% = ACh EC20, 100% = maximal ACh; activation, % at 3 µM; in the data active = activation above about 19%, passing the limit was not always enough
M1 antag: blocks human M1 muscarinic receptor; 360,000 tested, 1.3% active; AID 588852; P11229; CHO-K1 hM1, Fluo-8 calcium fluorescence, ACh EC80 antagonist; inhibition, % at 3 µM;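 active = percent inhibition above its own plate's cutoff, namely the mean of that plate's compound wells plus 3 SD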;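 also: peak over basal fluorescence ratio during 140 s after agonist addition; 0% = ACh EC80 plus DMSO and 100% = DMSO alone without agonist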
TAAR1 ag conf: confirmation of human TAAR1 agonists | shares compounds with TAAR1 ag | CHO RD-HGA16 TAAR1, Fluo-8 calcium fluorescence; scaled: DMSO 0%, maximal phenethylamine 100% | activation, % at 3 µM | 2,400 tested, 82% active;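 active = activation above a cutoff set at the run's mean compound activation plus 3 SD, cut at about 39% in these data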
Ga16 nonsel ag: nonselective agonism, TAAR1 counter-screen. CHO-Ga16 parental, Fluo-8 calcium fluorescence; normalized to maximal ATP response, DMSO zero. 2,400 tested, 50% active. shares compounds with TAAR1 ag. AID 651787. activation, % at 3 µM;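 active = activation above the run cutoff, the mean activation over all tested wells plus 3 SD, cut at about 12% in these data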;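 also: 0% = DMSO wells and 100% = maximal ATP response on the peak over basal ratio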
TAAR1 desens: human TAAR1 agonist that also desensitizes the receptor; 2,400 tested, 46% active; inhibition, % at 3 µM; shares compounds with TAAR1 ag; CHO RD-HGA16 hTAAR1, Fluo-8 calcium, beta-PEA response inhibition;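 active = inhibition above the run cutoff, the mean inhibition of all test compounds plus 3 SD, cut at about 49% in these data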;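 also: beta-PEA stimulus applied at its EC80; loss of beta-PEA calcium signal after compound pretreatment read as receptor desensitization; 0% = DMSO with beta-PEA at EC80 and 100% = DMSO alone without agonist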
Ga16 antag count: counter-screen for TAAR1 agonists: nonselective Ga16 antagonists; shares compounds with TAAR1 ag; CHO-Ga16 ATP-induced calcium, Fluo-8 fluorescence; inhibition, % at 3 µM; 2,400 tested, 39% active;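 active = inhibition above the plate's mean compound inhibition plus 3 SD, computed per plate, cut at about 22% in these data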;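 also: 0% = EC80 ATP with DMSO and 100% = DMSO wells without ATP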
Starred values were filed as active, the others as inactive; ! = repeats disagree.

`O=C(COC(=O)c1ccccc1O)Nc1cccnc1Cl` gave TAAR1 ag 1, M1 ag -1, m5-HT2A agonist 0, TAAR1 antag -2, M1 PAM 8 and M1 antag 3.
For CCN=C1NN=C(c2cc(C)n(CCc3ccccc3)c2C)CS1 the results were TAAR1 ag 82*, M1 ag -4, m5-HT2A agonist 7, TAAR1 antag 63*, M1 PAM 5, M1 antag 4, TAAR1 ag conf 101*, Ga16 nonsel ag 4, TAAR1 desens 93* and Ga16 antag count 5.
`CCCn1c(C(O)c2cccc(OC)c2)nc2ccccc21` (configuration not stated) gave TAAR1 ag -1, M1 ag 0, m5-HT2A agonist -1, TAAR1 antag -18, M1 PAM 10 and M1 antag -14.
For O=C(Cc1ccccc1)NC(NC(=O)Cc1ccccc1)c1cccc([N+](=O)[O-])c1 the results were TAAR1 ag 2, M1 ag -5, m5-HT2A agonist 1, TAAR1 antag -5, M1 PAM 9 and M1 antag -6.
For CC(C)C(C(=O)OCC(=O)c1ccccc1)N1C(=O)C2C3C=CC(C3)C2C1=O (configuration not stated) the results were TAAR1 ag 3, M1 ag -9, m5-HT2A agonist -3, TAAR1 antag -18, M1 PAM 11 and M1 antag -14.
`O=C(NCc1ccco1)c1cc(-c2ccc(F)cc2)on1` gave TAAR1 ag 49*, M1 ag -6, m5-HT2A agonist 5, TAAR1 antag 34, M1 PAM -2, M1 antag 2, TAAR1 ag conf 2, Ga16 nonsel ag 2, TAAR1 desens -1 and Ga16 antag count 5.
For O=C(NCCCO)/C(=C\c1ccco1)NC(=O)c1ccco1 the results were TAAR1 ag 7, M1 ag -3, m5-HT2A agonist 0, TAAR1 antag -3, M1 PAM 7 and M1 antag -11.
Screening CC(C)(C)c1ccc(OCCNCc2ccccc2)cc1 returned TAAR1 ag 71*, M1 ag -5, m5-HT2A agonist 7, TAAR1 antag 14, M1 PAM -16, M1 antag 21, TAAR1 ag conf 72*, Ga16 nonsel ag 34*, TAAR1 desens 21 and Ga16 antag count 11.
`Cc1cc(C(=O)CSc2nnnn2C)c(C)n1CCc1ccc(F)cc1` gave TAAR1 ag 44*, M1 ag -2, m5-HT2A agonist -3, TAAR1 antag 11, M1 PAM 7, M1 antag -3, TAAR1 ag conf 63*, Ga16 nonsel ag 6, TAAR1 desens 14 and Ga16 antag count 10.
Screening Cc1cc(C)c2nc(N3CCN(C)CC3)c(C#N)cc2c1 returned TAAR1 ag 49*, M1 ag -3, m5-HT2A agonist -7, TAAR1 antag -27, M1 PAM -5, M1 antag 14, TAAR1 ag conf 54*, Ga16 nonsel ag 2, TAAR1 desens 20 and Ga16 antag count 11.
O=C(CC1Nc2ccccc2NC1=O)NCCc1ccccc1 (configuration not stated) was read as TAAR1 ag 91*, M1 ag -4, m5-HT2A agonist -1, TAAR1 antag 57*, M1 PAM 2, M1 antag 6, TAAR1 ag conf 98*, Ga16 nonsel ag 2, TAAR1 desens 74* and Ga16 antag count -8.
`CCN1CCc2nc(N)sc2C1` gave TAAR1 ag 3, M1 ag -7, m5-HT2A agonist 7, TAAR1 antag -24, M1 PAM 10 and M1 antag -10.
For CCCCN(C)c1c(C)nc2ccc(C(=O)Nc3ccc(OC)c(OC)c3)cn12 the results were TAAR1 ag 63*, M1 ag 12, m5-HT2A agonist -1, TAAR1 antag 16, M1 PAM 1, M1 antag -11, TAAR1 ag conf 85*, Ga16 nonsel ag 48*, TAAR1 desens 23 and Ga16 antag count 10.
For COC(=O)C1=NN(C(=O)c2cccc(Br)c2)C(O)(c2ccc(Cl)cc2)C1 (configuration not stated) the results were TAAR1 ag 93*, M1 ag 42*, m5-HT2A agonist -1, TAAR1 antag 71*, M1 PAM -11, M1 antag 4, TAAR1 ag conf 95*, Ga16 nonsel ag 67*, TAAR1 desens 76* and Ga16 antag count 62*.
For CCCN1C(=O)c2n[nH]c(C)c2C1c1ccc(Br)cc1 (configuration not stated) the results were TAAR1 ag -1 and TAAR1 antag 6.
O=c1[nH]ncc(N/N=C\c2ccc(O)cc2O)c1Cl was read as TAAR1 ag 73*, M1 ag -7, m5-HT2A agonist -1, TAAR1 antag 30, M1 PAM 13, M1 antag -12, TAAR1 ag conf 80*, Ga16 nonsel ag 1, TAAR1 desens 67* and Ga16 antag count 9.
`O=C(/C=C(\Nc1cccc(F)c1)c1ccccc1)c1ccccc1` gave TAAR1 ag 0 and TAAR1 antag 14.
For O=C(O)CNC(=O)c1ccccc1NC(=O)c1ccco1 the results were TAAR1 ag 9, M1 ag -5, m5-HT2A agonist 2, TAAR1 antag 18, M1 PAM 3 and M1 antag -3.
